Test results taken from ChEMBL document CHEMBL3244020, “Trichloroacetamidines, a new class of positive inotropic agents” (J Med Chem, 1978).
The source made the active and inactive calls. No cut-off for these calls is given here.

Legend:
[1] = Positive inotropic activity in cat heart papillary muscle assessed as increase in contractile force at 2.5 ug/mL measured for 5 to 30 mins; format: functional, Felis catus, Muscle tissue
Method in brief: (§1)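 Right-ventricular cat papillary muscles in Krebs–Henseleit at 37 °C, field-stimulated at 1/s (4–10 ms, 6–10 V). Muscles equilibrated about 90 min, until force fell to 25–30% of original. Compound added and force recorded at 5, 10, 20 and 30 min, followed by ouabain 0.5 μg/mL. Positives were retested on three more preparations at ≥3 concentrations. Scored as mg increase in contractile force.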

[2] = Inhibition of calf heart Na+-K+ dependent ATPase after 10 to 20 mins; set-up: species or system Bos taurus; conditions: read-out: I50
Method in brief: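 Partially purified membrane ATPase from calf heart or guinea pig renal cortex. Reaction started by final addition of enzyme. Incubated at 37 °C under air, with aliquots taken at 10 and 20 min. Liberated phosphate measured by the Lowry–Lopez method. I50 came from log inhibitor vs percent inhibition lines, at least three points. This was done only where acute inhibition was >50% at 1 × 10⁻³ M.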

[3] = system: Canis familiaris; test: Positive inotropic activity in Beagle dog assessed as increase in left ventricular pressure at 1.25 mg/kg, iv; format: functional, organism-based; set-up: dose 1.25 mg/kg; conditions: Canis lupus familiaris, Heart left ventricle
[4] = system: Canis familiaris; test: Toxicity in Beagle dog assessed as reduction in mean arterial pressure at 5 mg/kg, iv; format: organism-based, Canis lupus familiaris, Artery; set-up: dose 5 mg/kg, route intravenous; conditions: in vivo
[5] = system: Canis familiaris; test: Positive inotropic activity in Beagle dog assessed as increase in left ventricular contractile force at 1.25 mg/kg, iv measured within 5 mins (reference value: 76 g); format: functional, Canis lupus familiaris, Heart left ventricle
[6] = system: Canis familiaris; test: Toxicity in Beagle dog assessed as effect on mean arterial pressure at 1.25 mg/kg, iv; format: organism-based, Canis lupus familiaris, Artery; set-up: dose 1.25 mg/kg, route intravenous; conditions: in vivo
[7] = system: Canis familiaris; test: Positive inotropic activity in Beagle dog assessed as increase in left ventricular contractile force at 5 mg/kg, iv; format: functional, organism-based; set-up: dose 5 mg/kg; conditions: Canis lupus familiaris, Heart left ventricle
[8] = Inhibition of calf heart Na+-K+ dependent ATPase preincubated for 30 mins measured after 10 to 20 mins; set-up: species or system Bos taurus; conditions: read-out: I50
Method in brief: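 Partially purified membrane ATPase from calf heart or guinea pig renal cortex. Inhibitor plus enzyme were preincubated 30 min at 10× final concentrations, then added to the otherwise complete assay system. Incubated at 37 °C under air, with aliquots taken at 10 and 20 min. Liberated phosphate measured by the Lowry–Lopez method. I50 came from log inhibitor vs percent inhibition lines, at least three points.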

[9] = Positive inotropic activity in cat heart papillary muscle assessed as increase in contractile force at 1.7 ug/mL measured for 10 mins (reference value: 855 mg); format: functional, Felis catus, Muscle tissue
Method in brief: (§2)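 Electrically paced (1/s) right-ventricular cat papillary muscles in Krebs–Henseleit solution at 37 °C. Compound added after force declined to 25–30% of original following about 90 min equilibration. Contractile force followed over time to peak and to end of action. Values are the average of four experiments.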

[10] = system: Canis familiaris; test: Positive inotropic activity in Beagle dog assessed as increase in left ventricular dp/dt maximum at 1.25 mg/kg, iv; format: functional, organism-based; set-up: dose 1.25 mg/kg; conditions: Canis lupus familiaris, Heart left ventricle
[11] = system: Canis familiaris; test: Positive inotropic activity in Beagle dog assessed as increase in left ventricular contractile force at 1.25 mg/kg, iv measured after 1 hr; format: functional, organism-based; set-up: dose 1.25 mg/kg; conditions: Canis lupus familiaris, Heart left ventricle
[12] = Positive inotropic activity in cat heart papillary muscle assessed as concentration required to increase contractile force by 500 mg measured for 5 to 30 mins; format: functional, Felis catus, Muscle tissue; method in brief: as §1
[13] = species: Felis catus; test: Positive inotropic activity in cat heart papillary muscle assessed as increase in contractile force up to 10 ug/mL measured for 5 to 30 mins in presence of beta-adrenergic inhibitor sotalol; format: functional, tissue-based
Method in brief: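 Cat right-ventricular papillary muscle in Krebs–Henseleit at 37 °C, electrically driven at 1/s. Force recorded 5–30 min after compound, in the presence of the β-blocker sotalol at 10 μg/mL. Scored as mg increase in contractile force.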

[14] = species: Felis catus; test: Positive inotropic activity in cat heart papillary muscle assessed as increase in contractile force at 1.7 ug/mL measured up to 45 mins; format: functional, tissue-based; conditions: Muscle tissue; method in brief: as §2
[15] = system: Canis familiaris; test: Toxicity in Beagle dog assessed as increase in heart rate at 1.25 to 5 mg/kg, iv measured within 2 mins; format: organism-based, Canis lupus familiaris; set-up: dose 1.25-5 mg/kg, route intravenous; conditions: in vivo
[16] = Positive inotropic activity in cat heart papillary muscle assessed as increase in contractile force at 0.156 ug/mL measured for 5 to 30 mins; format: functional, Felis catus, Muscle tissue
Method in brief: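 Right-ventricular cat papillary muscles in Krebs–Henseleit solution at 37 °C, paced at 1/s (4–10 ms, 6–10 V square waves). Equilibrated about 90 min; compound added once force had fallen to 25–30% of original (1.5–2 h). Force recorded 5, 10, 20 and 30 min after addition, then ouabain 0.5 μg/mL added. Increase over 20% scored positive. Actives retested on three further preparations at ≥3 concentrations.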

[17] = Dissociation constant, pKa of the compound; format: physicochemical
Method in brief: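 pKa determined in water or in 30% EtOH–70% H2O, depending on compound.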

[18] = species: Felis catus; test: Positive inotropic activity in heart papillary muscle isolated from reserpine-treated cat assessed as increase in contractile force at 10 ug/mL measured for 5 to 30 mins; format: functional, tissue-based; conditions: Muscle tissue
Method in brief: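 Cats pretreated with reserpine 0.5 mg/kg ip before papillary muscle isolation. Right-ventricular muscles kept in Krebs–Henseleit at 37 °C, stimulated at 1/s, and force recorded at 5–30 min after compound addition.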

[19] = Positive inotropic activity in cat heart papillary muscle assessed as increase in contractile force at 10 ug/mL measured for 5 to 30 mins; format: functional, Felis catus, Muscle tissue; method in brief: as §1

SMILES: N=C(NCc1c[nH]c2ccccc12)C(Cl)(Cl)Cl
- Activity [1]: 201 mg
- IC50 [2]: 45 µM
- Activity [3]: Active
- Activity [4]: Toxic
- Activity [5]: 125 g
- Activity [6]: Non-toxic
- Activity [7]: Active
- IC50 [8]: 20 µM
- Activity [9]: 1375 mg
- Activity [10]: Active
- Activity [11]: Active
- Activity [12]: 1.27 µg/mL
- Activity [13]: Active
- Activity [14]: Active
- Activity [15]: Toxic
- Activity [16]: 201 mg
- pKa [17]: 6
- Activity [18]: Active
- Activity [19]: >600 mg
